Structures can show the parent of a compound that is named as a salt. Activity calls are given as the source filed them. The rule behind the calls is not given here. Non-standard residues stand in square brackets, D forms with d. Residues, ends and D or L forms follow the SMILES beside them. *: point of attachment. Lys(Thioacetyl) = CC(=S)NCCCC[C@H](N)C(=O)O; AMC = Cc1cc(=O)oc2cc(N*)ccc12; Cbz = O=C(OCc1ccccc1)*; Propionyl = CCC(=O)*; Tfa = O=C(C(F)(F)F)*; Butyryl = CCCC(=O)*; NHiPr = CC(C)N*
What was measured:
[1] = biological target: T1, NAD-dependent protein deacetylase sirtuin-2 (Homo sapiens) (UniProt Q8IXJ6); test: Inhibition of human recombinant C-terminal His-tagged SIRT2 (50 to 356 residues) deacetylation activity in presence of substrate and NAD+ incubated for 60 mins measured after 90 mins by fluorescence assay
T1 sequence (whole entry): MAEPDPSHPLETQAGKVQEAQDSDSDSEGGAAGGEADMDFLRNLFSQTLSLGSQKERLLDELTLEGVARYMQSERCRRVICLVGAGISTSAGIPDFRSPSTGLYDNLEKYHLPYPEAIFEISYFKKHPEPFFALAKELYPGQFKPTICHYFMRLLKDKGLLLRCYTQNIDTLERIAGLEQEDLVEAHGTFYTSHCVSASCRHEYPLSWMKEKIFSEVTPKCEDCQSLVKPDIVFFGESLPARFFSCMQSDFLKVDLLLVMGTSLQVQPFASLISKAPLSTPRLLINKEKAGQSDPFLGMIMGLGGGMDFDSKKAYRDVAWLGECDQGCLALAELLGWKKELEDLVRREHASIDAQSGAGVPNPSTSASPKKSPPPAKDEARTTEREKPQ
Method in brief: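 Recombinant SIRT2 (100 nM or 250 nM) incubated with fluorogenic thioacyl or oxo lysine-AMC substrates plus NAD+. Deacylation read by fluorescence. Two independent experiments in duplicate, standard deviation.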

[2] = system: HEK293; test: Inhibition of deacetylation activity in HEK293 cell lysate incubated with substrate for 2 hrs at 50 uM measured after 90 mins by fluorescence assay; type: functional, subcellular; conditions: Homo sapiens
Method in brief: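 Fluorogenic thioacyl or acyl lysine-AMC substrates incubated with fresh HEK293 cell lysate (~65 μg). Deacylation measured by fluorescence. Two independent experiments in duplicate, standard deviation.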

[3] = biological target: T1, NAD-dependent protein deacetylase sirtuin-2 (Homo sapiens); test: Inhibition of human C-terminal His-tagged SIRT2 (50 to 356 residues) expressed in Escherichia coli using Ac-Gln-Pro-Lys-Lys(pro)-AMC (oxo-11) as substrate at 100 uM by fluorescence assay relative to control
[4] = biological target: T2, NAD-dependent protein deacetylase sirtuin-1 (Homo sapiens) (UniProt Q96EB6); test: Inhibition of human recombinant N-terminal GST-tagged SIRT1 (193 to 741 residues) expressed in Escherichia coli using Ac-Gln-Pro-Lys-Lys(Ac)-AMC (oxo-10) as substrate at 100 uM by fluorescence assay relative to control
T2 sequence (whole entry): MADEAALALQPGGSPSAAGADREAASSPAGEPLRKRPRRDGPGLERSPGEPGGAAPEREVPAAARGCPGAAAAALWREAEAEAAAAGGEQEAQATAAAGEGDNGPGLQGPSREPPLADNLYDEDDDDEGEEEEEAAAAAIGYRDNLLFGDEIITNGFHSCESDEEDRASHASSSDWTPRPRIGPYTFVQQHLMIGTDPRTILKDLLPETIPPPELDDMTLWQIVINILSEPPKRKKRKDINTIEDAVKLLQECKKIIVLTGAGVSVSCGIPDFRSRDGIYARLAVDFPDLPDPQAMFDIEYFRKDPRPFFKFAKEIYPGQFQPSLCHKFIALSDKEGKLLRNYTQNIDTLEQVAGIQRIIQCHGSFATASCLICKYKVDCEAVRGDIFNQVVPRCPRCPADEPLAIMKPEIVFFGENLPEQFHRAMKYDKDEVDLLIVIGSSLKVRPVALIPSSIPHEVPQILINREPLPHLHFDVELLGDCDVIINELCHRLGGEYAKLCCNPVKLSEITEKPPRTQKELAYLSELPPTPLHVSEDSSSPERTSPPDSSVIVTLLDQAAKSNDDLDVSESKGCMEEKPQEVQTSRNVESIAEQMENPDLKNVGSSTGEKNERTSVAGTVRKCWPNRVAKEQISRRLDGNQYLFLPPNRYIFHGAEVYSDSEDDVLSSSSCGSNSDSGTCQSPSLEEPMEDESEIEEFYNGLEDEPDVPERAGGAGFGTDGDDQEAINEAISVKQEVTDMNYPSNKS

[5] = biological target: T3, NAD-dependent protein deacetylase sirtuin-3, mitochondrial (Homo sapiens) (UniProt Q9NTG7); test: Inhibition of human N-terminal GST-tagged SIRT3 (102 to 399 residues) expressed in Escherichia coli using Ac-Gln-Pro-Lys-Lys(but)-AMC (oxo-12) as substrate at 100 uM by fluorescence assay relative to control
T3 sequence (whole entry): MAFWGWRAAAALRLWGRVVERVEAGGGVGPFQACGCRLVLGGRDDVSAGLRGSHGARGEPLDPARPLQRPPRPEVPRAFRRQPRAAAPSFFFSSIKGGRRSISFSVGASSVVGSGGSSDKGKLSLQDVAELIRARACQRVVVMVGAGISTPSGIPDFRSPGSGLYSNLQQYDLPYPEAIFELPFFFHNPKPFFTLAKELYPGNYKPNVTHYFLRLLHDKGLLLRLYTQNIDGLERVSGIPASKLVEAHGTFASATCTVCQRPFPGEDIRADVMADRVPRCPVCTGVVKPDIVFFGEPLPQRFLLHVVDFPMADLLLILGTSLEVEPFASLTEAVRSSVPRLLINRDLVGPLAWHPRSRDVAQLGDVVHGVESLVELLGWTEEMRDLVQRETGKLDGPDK

[6] = biological target: T2, NAD-dependent protein deacetylase sirtuin-1 (Homo sapiens); test: Inhibition of human N-terminal GST-tagged SIRT1 (193 to 741 residues) expressed in Escherichia coli preincubated with NAD+ for 30 mins using Ac-Gln-Pro-Lys-Lys(Ac)-AMC (oxo-10) as substrate at 1 to 100 uM measured after 90 mins by fluorescence assay; conditions: dose microM 1-100, time 120.0 min
Method in brief: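 Recombinant SIRT1 (100 nM) preincubated 30 min with compound, either with or without NAD+ (500 μM), before the fluorogenic deacetylation read-out. Single-dose %-inhibition. Two independent experiments in duplicate, standard deviation.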

[7] = Metabolic stability of compound in human serum assessed as half life incubated for >10 mins measured after 90 mins by HPLC analysis; type: ADME, cell-free
[8] = Metabolic stability of compound in human serum assessed as drug degradation incubated for >10 mins measured after 90 mins by HPLC analysis; type: ADME, cell-free; conditions: 1.5 h
[9] = biological target: T2, NAD-dependent protein deacetylase sirtuin-1 (Homo sapiens); test: Inhibition of SIRT1 in HEK293 cells assessed as increase in p53 acetylation co-treated with TSA at 25 uM for 6 hrs by western blot analysis; type: cell-based
Method in brief: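 HEK293 cells exposed 6 h to compound at 25 μM together with TSA (1 μM). Whole-cell lysates immunoblotted for Ac-p53 (K382) and total p53. Ratio Ac-p53/p53 normalized to DMSO control. Two independent experiments in duplicate, SEM.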

[10] = biological target: T4, NAD-dependent protein deacetylase sirtuin-1 (Homo sapiens, UniProt Q96EB6); test: Inhibition of human recombinant N-terminal GST-tagged SIRT1 (193 to 741 residues) expressed in Escherichia coli using Ac-Gln-Pro-Lys-Lys(Ac)-AMC (oxo-10) as substrate by fluorescence assay
T4 sequence (Q96EB6 whole entry): T2 sequence (whole entry)

[11] = biological target: T3, NAD-dependent protein deacetylase sirtuin-3, mitochondrial (Homo sapiens); test: Inhibition of human N-terminal GST-tagged SIRT3 (102 to 399 residues) expressed in Escherichia coli using Ac-Gln-Pro-Lys-Lys(but)-AMC (oxo-12) as substrate at 10 uM by fluorescence assay relative to control
[12] = biological target: T1, NAD-dependent protein deacetylase sirtuin-2 (Homo sapiens); test: Inhibition of human C-terminal His-tagged SIRT2 (50 to 356 residues) expressed in Escherichia coli using Ac-Gln-Pro-Lys-Lys(pro)-AMC (oxo-11) as substrate at 10 uM by fluorescence assay relative to control
[13] = biological target: T5, NAD-dependent protein deacetylase sirtuin-2 (Homo sapiens, UniProt Q8IXJ6); test: Inhibition of human C-terminal His-tagged SIRT2 (50 to 356 residues) expressed in Escherichia coli using Ac-Gln-Pro-Lys-Lys(pro)-AMC (oxo-11) as substrate by fluorescence assay
T5 sequence (Q8IXJ6 whole entry): T1 sequence (whole entry)

[14] = biological target: T2, NAD-dependent protein deacetylase sirtuin-1 (Homo sapiens); test: Inhibition of human recombinant N-terminal GST-tagged SIRT1 (193 to 741 residues) deacetylation activity in presence of substrate and NAD+ at 15 uM after 60 mins by reversed-phase UPLC-MS analysis relative to control
[15] = biological target: T3, NAD-dependent protein deacetylase sirtuin-3, mitochondrial (Homo sapiens); test: Inhibition of human recombinant N-terminal GST-tagged SIRT3 (102 to 399 residues) deacetylation activity in presence of substrate and NAD+ at 15 uM after 60 mins measured by reversed-phase UPLC-MS analysis relative to control
[16] = biological target: T4, NAD-dependent protein deacetylase sirtuin-1; test: Inhibition of human recombinant SIRT1 expressed in Escherichia coli in presence of acyl peptide acetyl-H3K9 as substrate incubated for 5 mins by HPLC analysis

CCCC(=O)NCCCC[C@H](NC(=O)[C@H](CCCCN)NC(=O)[C@@H]1CCCN1C(=O)[C@H](CCC(N)=O)NC(C)=O)C(=O)Nc1ccc2c(C)cc(=O)oc2c1 (Ac-QPKK(Butyryl)-{AMC})
inhibition [1]: Active | Activity [2]: Active

CC(C)NC(=O)[C@H](Cc1c[nH]c2ccccc12)NC(=O)[C@H](CCCCNC(=O)C(F)F)NC(=O)OCc1ccccc1
inhibition [3]: 17% | inhibition [4]: 29% | inhibition [5]: 9% | inhibition [6]: inactive

CNC(=S)NCCCC[C@H](NC(=O)OCc1ccccc1)C(=O)N[C@@H](Cc1c[nH]c2ccccc12)C(=O)NC(C)C
half-life [7]: < 1 h | Activity [8]: Not Active | inhibition [6]: Active | inhibition [9]: Active

Cc1cc(C)nc(SCC(=O)Nc2ncc(Cc3cccc4ccccc34)s2)n1
inhibition [9]: inactive

CC(=O)NCCCC[C@H](NC(=O)[C@H](CCCCN)NC(=O)[C@@H]1CCCN1C(=O)[C@H](CCC(N)=O)NC(C)=O)C(=O)Nc1ccc2c(C)cc(=O)oc2c1 (Ac-QPKK(Ac)-{AMC})
inhibition [1]: Active | Activity [2]: Active

NC(=O)C1CCCc2c1[nH]c1ccc(Cl)cc21 (stereo not given)
inhibition [6]: inactive | inhibition [9]: Active

CC(C)NC(=O)[C@H](Cc1c[nH]c2ccccc12)NC(=O)[C@H](CCCCNC(N)=S)NC(=O)OCc1ccccc1
half-life [7]: > 7 h | IC50 [10]: 980 nM | inhibition [6]: Active | inhibition [11]: 2% | inhibition [12]: 28%

CCC(=O)NCCCC[C@H](NC(=O)[C@H](CCCCN)NC(=O)[C@@H]1CCCN1C(=O)[C@H](CCC(N)=O)NC(C)=O)C(=O)Nc1ccc2c(C)cc(=O)oc2c1 (Ac-QPKK(Propionyl)-{AMC})
inhibition [1]: Active | Activity [2]: Active

CCCC(=S)NCCCC[C@H](NC(=O)OCc1ccccc1)C(=O)N[C@@H](Cc1c[nH]c2ccccc12)C(=O)NC(C)C
IC50 [13]: 440 nM | IC50 [10]: 540 nM | inhibition [14]: inactive | inhibition [5]: 10% | inhibition [6]: Active | inhibition [15]: inactive

CCCC(=S)NCCCC[C@H](NC(=O)[C@H](CCCCN)NC(=O)[C@@H]1CCCN1C(=O)[C@H](CCC(N)=O)NC(C)=O)C(=O)Nc1ccc2c(C)cc(=O)oc2c1
Activity [2]: Active

CC(=S)NCCCC[C@H](NC(=O)OCc1ccccc1)C(=O)Nc1ccccc1
IC50 [16]: 6500 nM | inhibition [14]: inactive | inhibition [6]: inactive | inhibition [15]: inactive

CCNC(=S)NCCCC[C@H](NC(=O)OCc1ccccc1)C(=O)N[C@@H](Cc1c[nH]c2ccccc12)C(=O)NC(C)C
half-life [7]: < 1 h | IC50 [10]: 1900 nM | Activity [8]: Not Active | inhibition [6]: Active | inhibition [11]: 2% | inhibition [12]: 71%

CC(=O)N[C@@H](CCC(N)=O)C(=O)N1CCC[C@H]1C(=O)N[C@@H](CCCCN)C(=O)N[C@@H](CCCCNC(C)=S)C(=O)Nc1ccc2c(C)cc(=O)oc2c1 (Ac-QPK[Lys(Thioacetyl)]-{AMC})
Activity [2]: Active

CC(C)NC(=O)[C@H](Cc1c[nH]c2ccccc12)NC(=O)[C@H](CCCCNC(=O)C(F)(F)F)NC(=O)OCc1ccccc1 (Cbz-Lys(Tfa)-Trp-NHiPr)
inhibition [3]: 3% | inhibition [4]: 24% | inhibition [5]: 5% | inhibition [6]: inactive | inhibition [9]: inactive

CCC(=S)NCCCC[C@H](NC(=O)[C@H](CCCCN)NC(=O)[C@@H]1CCCN1C(=O)[C@H](CCC(N)=O)NC(C)=O)C(=O)Nc1ccc2c(C)cc(=O)oc2c1
Activity [2]: Active

CCCCNC(=S)NCCCC[C@H](NC(=O)OCc1ccccc1)C(=O)N[C@@H](Cc1c[nH]c2ccccc12)C(=O)NC(C)C
IC50 [13]: 1400 nM | IC50 [10]: 1130 nM | inhibition [5]: 2% | inhibition [6]: Active

— ChEMBL document CHEMBL4725432, “Dethioacylation by Sirtuins 1-3: Considerations for Drug Design Using Mechanism-Based Sirtuin Inhibition” (ACS Med Chem Lett, 2020)
